In PMC6226371 (Journal of medicinal chemistry, 2018):
Where two headings read alike, the source gives them in different places.

How the values were obtained:
hMC4R [1] = target: T1, hMC4R (Homo sapiens, UniProt P32245); assay type: cell-based
hMC4R [2] = target: T1, hMC4R; assay: PRESTO-Tango β-arrestin2 recruitment assay, HTLA cells transfected with hMC4R; assay type: cell-based
hMC4R [3] = target: T1, hMC4R; assay: AlphaScreen cAMP Schild analysis, inhibition of NDP-MSH agonist stimulation; assay type: cell-based; details: antagonism of NDP-MSH, pA2 = −log(Ki)
Method in brief: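 HEK293 cells stably expressing Flag-tagged hMC4R (calcium phosphate transfection, G418 selection), lifted with Versene, 10,000 cells/well in HBSS stimulation buffer (0.5 mM IBMX, 5 mM HEPES, 0.1% BSA, pH 7.4).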

[4] = target: mMC4R-NanoLuc and mMC4R-HaloTag homodimer (Mus musculus, UniProt P56450); assay: NanoBRET ligand-induced response of the mMC4R homodimer; assay type: cell-based
Sequence of mMC4R-NanoLuc and mMC4R-HaloTag homodimer (P56450 whole entry): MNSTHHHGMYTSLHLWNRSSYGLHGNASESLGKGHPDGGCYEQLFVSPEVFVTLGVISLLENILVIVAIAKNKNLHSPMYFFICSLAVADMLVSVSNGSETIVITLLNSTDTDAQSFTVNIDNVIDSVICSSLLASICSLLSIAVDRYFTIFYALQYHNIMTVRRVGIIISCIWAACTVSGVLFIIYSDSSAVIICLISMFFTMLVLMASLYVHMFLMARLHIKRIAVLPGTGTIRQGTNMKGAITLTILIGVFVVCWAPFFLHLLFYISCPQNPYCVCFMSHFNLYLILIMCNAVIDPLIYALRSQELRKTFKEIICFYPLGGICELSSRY
Sequence of mMC4R-NanoLuc and mMC4R-HaloTag homodimer (P56450 whole entry): as above

[5] = target: human melanocortin-4 receptor (hMC4R-Flag) (human) (UniProt P32245)
Sequence of human melanocortin-4 receptor (hMC4R-Flag) (human) (P32245 whole entry): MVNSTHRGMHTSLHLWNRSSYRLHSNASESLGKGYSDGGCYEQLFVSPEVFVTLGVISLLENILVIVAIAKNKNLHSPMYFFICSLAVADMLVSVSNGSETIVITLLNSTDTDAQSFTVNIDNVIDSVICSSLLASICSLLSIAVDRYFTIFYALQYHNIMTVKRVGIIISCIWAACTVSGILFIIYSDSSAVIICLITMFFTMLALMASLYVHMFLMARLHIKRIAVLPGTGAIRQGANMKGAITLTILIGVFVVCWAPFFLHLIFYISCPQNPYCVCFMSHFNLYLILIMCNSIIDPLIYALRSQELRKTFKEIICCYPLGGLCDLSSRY

hMC4R [6] = details: 1 µM, not significant; cited from earlier work

T1 sequence (P32245 whole entry): as above

Question: For `CC(=O)N[C@@H](Cc1c[nH]cn1)C(=O)N[C@H](Cc1ccc2ccccc2c1)C(=O)N[C@@H](CCCNC(=N)N)C(=O)N[C@@H](Cc1c[nH]c2ccccc12)C(=O)N1CCC[C@H]1C(=O)NCC(=O)N1CCC[C@H]1C(=O)NCC(=O)N1CCC[C@H]1C(=O)NCC(=O)N1CCC[C@H]1C(=O)NCC(=O)N1CCC[C@H]1C(=O)NCC(=O)N1CCC[C@H]1C(=O)NCC(=O)N[C@@H](Cc1c[nH]cn1)C(=O)N[C@H](Cc1ccccc1)C(=O)N[C@@H](CCCNC(=N)N)C(=O)N[C@@H](Cc1c[nH]c2ccccc12)C(N)=O` [CJL-1–63], which “cAMP pharmacology” value (hMC4R [1]; hMC4R) is on record?
Answer: single digit nanomolar potent agonists

Question: Which EC50 (hMC4R [2]) does the source give for `CC(=O)NCCCOCCOCCOCCCNC(=O)COCC(=O)N[C@@H](Cc1c[nH]cn1)C(=O)N[C@H](Cc1ccccc1)C(=O)N[C@@H](CCCNC(=N)N)C(=O)N[C@@H](Cc1c[nH]c2ccccc12)C(N)=O` [CJL-1–116] here?
Answer: 140 ± 70 nM

Question: And the “fold increase in β-arrestin recruitment potency compared to CJL-1–14” value (hMC4R [2]; hMC4R)?
Answer: < 3 fold

Question: What about the EC50 (hMC4R [1]) of the same molecule?
Answer: 2 ± 0.3 nM

Question: For `CC(=O)N[C@@H](Cc1c[nH]cn1)C(=O)N[C@H](Cc1ccc2ccccc2c1)C(=O)N[C@@H](CCCNC(=N)N)C(=O)N[C@@H](Cc1c[nH]c2ccccc12)C(=O)NCCCOCCOCCOCCCNC(=O)COCC(=O)NCCCOCCOCCOCCCNC(=O)COCC(=O)N[C@@H](Cc1c[nH]cn1)C(=O)N[C@H](Cc1ccccc1)C(=O)N[C@@H](CCCNC(=N)N)C(=O)N[C@@H](Cc1c[nH]c2ccccc12)C(N)=O` [CJL-5–74], which “cAMP pharmacology” value (hMC4R [1]; hMC4R) is on record?
Answer: single digit nanomolar potent agonists

Question: For Ac-His-DNal(2ʹ)-Arg-Trp-NH2 [CJL-1–80], which “pA2 (Schild analysis)” value (hMC4R [3]) is on record?
Answer: 7.82±0.03

Question: What about the “change in BRET signal from basal levels” value ([4]; 10^−5, 10^−7 and 10^−9 M) of the same molecule?
Answer: no significant changes

Question: What about the “β-Arrestin recruitment, % of maximal signal at 10 µM compared to control NDP-MSH maximal signal” value (hMC4R [2]; hMC4R) of the same molecule?
Answer: 30% at 10 µM

Question: And the “β-Arrestin recruitment, % of maximal signal at 10 µM compared to control NDP-MSH maximal signal” value (hMC4R [2]; hMC4R, listed as Ac-His-DNal(2ʹ)-Arg-Trp-NH2)?
Answer: 30%

Question: What about the “cAMP signaling, % of maximal signal at 10 µM compared to control NDP-MSH maximal signal” value (hMC4R [1]; hMC4R, at 10 µM) of the same molecule?
Answer: 50%

Question: With MTII (peptide) as the molecule, how does the cAMP signaling EC50 (AlphaScreen, HEK293 cells stably expressing hMC4R) [5] read?
Answer: 0.03 nM

Question: With NDP-MSH (peptide) as the molecule, how does the cAMP signaling EC50 (AlphaScreen, HEK293 cells stably expressing hMC4R) [5] read?
Answer: 0.06 nM

Question: With α-MSH [reference compound] as the molecule, how does the “decrease of mean BRET signal compared to basal BRET signal” value (hMC4R [6]) read?
Answer: approximately 20%

Question: What about the “reduction in BRET signal compared to basal signal” value ([4]; ligand at 10 µM) of the same molecule?
Answer: 15%
